STEP inh: STEP phosphatase inhibitors, primary screen, biochemical, fluorescence intensity, uHTS | recombinant STEP, OMFP fluorogenic substrate | inhibition, % at 20 µM | Tyrosine-protein phosphatase non-receptor type 5 (Homo sapiens), P54829 | 0.25% of 360,000 active;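 active = inhibition at 20 µM, scaled per plate between control wells, above about 37%, limit read from the data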;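 also: 0% = DMSO with enzyme and substrate and 100% = substrate only without enzyme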
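System: isolated STEP enzyme; schedule: 20 min enzyme reaction at room temperature, protected from light; medium: Bis-Tris buffer pH 6.0, 2.5 mM DTT, 0.005% Tween 20; signal: fluorescence, 480/540 nm; dosing: single compound dose of 20 µM, 1% DMSO final; also added: OMFP substrate, 25 µM final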
GRK2 inh: compounds blocking aptamer binding on GRK2 – biochemical, human GRK2, bead flow cytometry, HTS, primary screen; FAM-aptamer displacement from GRK2; 0.59% of 330,000 active; inhibition of aptamer binding, % at 10 µM;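 active = inhibition of aptamer binding above 40%, roughly 3 SD of noise, on plates passing a quality check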;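 also: median bead fluorescence of bound FAM aptamer so fluorescent compounds give negative values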
SUMO1 PPI mod: modulators of SUMO1 protein-protein interactions, primary screen, biochemical, uHTS; SUMO1 binding to a labelled peptide, TR-FRET, 1 h; 0.33% of 360,000 active; Small ubiquitin-related modifier 1 (Homo sapiens), P63165; inhibition, % at 20 µM; AID 602429, 2012; in the data active = inhibition above about 37%
Target sequence (P63165 whole entry, looked up): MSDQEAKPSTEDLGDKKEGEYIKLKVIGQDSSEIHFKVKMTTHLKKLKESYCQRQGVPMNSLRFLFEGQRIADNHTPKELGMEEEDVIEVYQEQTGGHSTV
DNMT1 block: human DNMT1 methyltransferase inhibitors, primary screen, biochemical, molecular beacon, fluorescence, HinP1I cleavage, uHTS | 0.83% of 360,000 active | DNA (cytosine-5)-methyltransferase 1 (Homo sapiens), P26358 | inhibition (reported as % activation of signal), % at 10 µM; in the data active = inhibition above about 50%
LMPTP block: LMPTP phosphatase inhibitors, primary screen, biochemical, fluorescence intensity, uHTS; recombinant LMPTP-A, OMFP fluorogenic substrate; Low molecular weight phosphotyrosine protein phosphatase (Homo sapiens), P24666; 0.22% of 360,000 active; inhibition, % at 20 µM;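 active = compounds that cut the enzyme signal by at least half of the control window in the single-dose screen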;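 also: plate controls were DMSO wells with enzyme plus substrate for no effect and substrate without enzyme for full effect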
Target sequence (P24666 whole entry, looked up): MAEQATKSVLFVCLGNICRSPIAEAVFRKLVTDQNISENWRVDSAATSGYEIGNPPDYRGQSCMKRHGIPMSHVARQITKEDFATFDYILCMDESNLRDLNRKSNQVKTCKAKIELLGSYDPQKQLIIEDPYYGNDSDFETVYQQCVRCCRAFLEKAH
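Test system: LMPTP-A, protein tyrosine phosphatase of low molecular weight; Input: 0.625 nM enzyme; Incubation: 50 min dark incubation at room temperature; Signal: endpoint fluorescence intensity from OMFP dephosphorylation; Read-out basis: % inhibition versus control wells.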
Scp1 inh: Scp-1 phosphatase inhibitors, primary screen, biochemical, colorimetric, uHTS; Carboxy-terminal domain RNA polymerase II polypeptide A small phosphatase 1 (Homo …; Recombinant Scp1, phosphopeptide, malachite green phosphate absorbance; inhibition, % at 20 µM; 0.88% of 340,000 active; AID 493091, 2011;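 active = inhibition above about 50% at 20 µM, limit read from the data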;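 also: plate controls were DMSO wells with enzyme for no effect and wells lacking enzyme for full effect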
Target sequence (Q9GZU7 76-261 limits assumed): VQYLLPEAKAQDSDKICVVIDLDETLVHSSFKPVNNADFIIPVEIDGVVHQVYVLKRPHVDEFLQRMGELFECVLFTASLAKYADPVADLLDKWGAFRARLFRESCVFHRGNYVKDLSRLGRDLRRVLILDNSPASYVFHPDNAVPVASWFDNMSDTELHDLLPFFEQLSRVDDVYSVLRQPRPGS
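Test system: SCP-1 phosphatase catalytic domain, residues 76-261 | Compound dosing: One concentration, 20 µM, with 1.0% DMSO | Schedule: 45 min room-temperature reaction, 5 min colour, 30 min stabiliser | Detection: Absorbance at 630 nm | Read-out basis: % inhibition of SCP-1 phosphate liberation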
STEP conf: STEP phosphatase inhibitor hit confirmation, biochemical, fluorescence intensity, single concentration; shares compounds with STEP inh; recombinant STEP, OMFP fluorogenic substrate; inhibition, % at 20 µM; 32% of 520 active; call rule not given here;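 also: 0% = enzyme with substrate plus DMSO and 100% = substrate without enzyme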
An asterisk follows results filed as active; . = no result given. Only some compounds are listed: those with a hit (about 2.1% of all), similar ones and a draw of the others.

SMILES	STEP inh	GRK2 inh	SUMO1 PPI mod	DNMT1 block	LMPTP block	Scp1 inh	STEP conf
Cn1c(SCC(=O)N2CCCC2)nc2cccnc21	52*	1	0	2	1	-6	1
O=C(COC(=O)c1cc(Cl)ccc1O)Nc1ccccc1C(=O)NC1CC1	-4	1	1	13	0	0	.
COc1ccc(NC(=O)Nc2ccc3c(c2)C(=O)N([C@H](C)CO)C[C@H](C)[C@@H](CN(C)C(=O)Nc2ccc(C(F)(F)F)cc2)O3)cc1	0	3	17	-11	2	-2	.
O=C(CC1CC2CCC1C2)N1CCN(S(=O)(=O)c2ccc(C(F)(F)F)cc2)CC1 (stereo not given)	0	.	1	-4	-2	.	.
COC(=O)c1cc(=O)nc(NN=Cc2ccco2)s1	-1	.	-18	13	2	.	.
CCc1nc2c(OCC(=O)C(C)(C)C)cccn2c1N(C)C(=O)COc1ccccc1	-1	.	6	-3	-1	.	.
CC(=O)Nc1ccc(C(=O)N2CCCC(c3cc(C(=O)NCc4ccccc4)no3)C2)cc1 (stereo not given)	4	.	3	4	0	.	.
CC1(C(=O)NS(=O)(=O)c2ccc(Br)cc2)CCN1C(=O)C1CCCCC1 (stereo not given)	-3	.	-2	2	-2	.	.
Cc1ccc(C(=O)n2c(-c3ccccc3)cnc2SCC(=O)Nc2ccccc2)cc1	73*	3	3	12	2	0	2
COCCCN(C(=S)Nc1c(C)cc(C)cc1C)C(C)c1ccccn1 (stereo not given)	46*	0	0	3	-2	-3	25*
COc1ccccc1NC(=O)NCCN1CCCCC1	3	0	0	-1	-3	0	.
Cc1ccc(NC(=O)C(c2ccccc2)N2CCN(CC(=O)N3CCOCC3)CC2)cc1Cl (stereo not given)	46*	29	0	23	7	48	-10
CC(=O)Nc1ccccc1-c1nc2ccccc2nc1OCC(=O)c1ccc(Cl)cc1	57*	4	-1	-2	-1	-4	-3
CCOc1ccc(C(=O)Nc2cc(-c3nc4ccccc4[nH]3)ccc2Cl)cc1[N+](=O)[O-]	54*	1	18	-13	2	7	47*
COC(=O)C1=CN(c2ccc(OC)cc2OC)C(N)=C(C#N)C1c1cccc([N+](=O)[O-])c1 (stereo not given)	.	.	-12	.	2	.	.
S=C1NC[C@H](Cc2ccccc2)N1CCCCC1CCCCC1	0	1	4	-10	2	0	.
CCc1ccc2[nH]c(=O)c(C3C(C#N)=C(N)Oc4c3ccc3cccnc43)cc2c1 (stereo not given)	2	1	-10	-12	2	-5	.
CCOc1ccccc1OCCOCCOc1c(Cl)cccc1Cl	2	3	1	9	1	-10	.
O=C(Nc1cccc(O)c1)C1CC(c2cccc(Br)c2)=NO1 (stereo not given)	79*	1	-9	3	-1	-10	7
O=C(Nc1cccc(Cl)c1)Nc1ccc2c(c1)C(=O)OC2	112*	0	-2	15	0	-5	11
Cc1cc(C(=O)NCc2ccc(Cl)cc2)n(-c2ccccc2)n1	0	3	-3	0	1	9	.
O=c1[nH]c2cnn(-c3ccccc3)c2c(=O)n1O	1	.	5	-1	-1	-8	.
CC(C)C(=O)Nc1ccc(Cl)cc1-c1nc2ccccc2[nH]c1=O	1	2	-9	1	-2	-8	.
CCCCNC(=O)c1cccc(C(=O)NCCCC)c1	96*	1	3	1	-1	-8	5
COc1ccc(S(=O)(=O)Nc2noc3ccccc23)cc1	84*	0	2	3	-2	-8	-11
SMILES	STEP inh	GRK2 inh	SUMO1 PPI mod	DNMT1 block	LMPTP block	Scp1 inh	STEP conf
CCCCOCCCNC(=O)C[C@@H]1C[C@@]2(C(=O)OCC)CCCC=C2N(Cc2ccco2)C1=O	.	.	4	.	0	.	.
CCn1c(C)[n+](Cc2ccccc2)c2ccc(Cl)cc21	-1	0	-2	-1	1	1	.
O=C(Nc1ccccc1Cl)c1cc(C2CCCN(C(=O)c3ccccc3)C2)on1 (stereo not given)	0	.	-2	0	0	.	.
CCN1CCN(C(=S)c2ccc(OC)cc2)CC1	73*	2	2	2	-1	1	31
OCc1cccc(-c2csc(C(O)(c3ccccc3)C(F)(F)F)n2)c1 (stereo not given)	-3	.	1	-3	1	.	.
O=C1CC(=O)N(Cc2cccs2)C(=O)N1	1	1	-4	-9	0	-3	.
CCn1c(SCC(=O)N/N=C/C=C\c2ccccc2[N+](=O)[O-])nc2ccccc21	52*	15	-19	-4	2	-7	19
COc1cccc(C2=Nn3c(nnc3-c3ccccc3O)SC2)c1	5	4	6	8	0	-4	.
CC(C(=O)Nc1ccc(O)cc1C(=O)O)N1C(=O)/C(=C\c2cccs2)SC1=S (stereo not given)	77*	3	6	-6	8	34	80*
COc1ccccc1NS(=O)(=O)c1cc(NC(=S)NCCN2CCOCC2)ccc1N1CCOCC1	91*	0	3	0	0	-5	69*
CCN1CCN(C(=S)c2ccc(-c3ccccc3)cc2)CC1	42*	17	-1	0	-1	-1	25
CCOc1ccc(/C=N/NC(=O)c2[nH]c3ccc(C)cc3c2C)cc1	80*	0	23	-7	30	-5	6
CCCCCC(O)CCCC(=O)O (stereo not given)	-1	.	-3	1	1	-6	.
N#CNc1nc(O)cc(=O)[nH]1	98*	0	16	1	87*	49	63*
